Results from ChEMBL document CHEMBL1157852, “Modulation of doxorubicin activity in cancer cells by conjugation with fatty acyl and terpenyl hydrazones” (Eur J Med Chem, 2010).
The source made the active and inactive calls. No cut-off for these calls is given here.

Key:
[1] = Cytotoxicity against human vinblastine-resistant KBV1 cells after 48 hrs by MTT assay; assay type: functional, cell-based; details: KB-V1, 48 h
Method in brief: (§1)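 MTT assay. Cells seeded and cultured 24 h, then exposed to compound for 24, 48 or 72 h. MTT added to a final 0.05% (HL-60, 518A2) or 0.1% (KB-V1, MCF-7) for 2 h. Formazan dissolved in 10% SDS/DMSO with 0.6% acetic acid; absorbance read at 570 nm against 630 nm background. Viability taken relative to untreated controls (100%). IC50 from concentration-response curves, mean ± SD of four independent experiments.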

[2] = test system: HL-60; assay: Induction of apoptosis in human HL60 cells assessed as increase of caspase 9 activity at 5 uM after 12 hrs by luminometric assay; assay type: functional, cell-based
Method in brief: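 HL-60 leukaemia cells were treated with test compound and sampled at intervals from 1 to 24 h. Protein was measured by Bradford. Caspase-9 (Caspase-Glo 8 for line 1) was read from a luminogenic peptide substrate as relative luminescence.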

[3] = Cytotoxicity against human vinblastine-resistant KBV1 cells after 72 hrs by MTT assay; assay type: functional, cell-based; details: KB-V1, 72 h; method in brief: as §1
[4] = test system: 518A2; assay: Induction of apoptosis in human 518A2 cells assessed as appearance of intact mitochondria in cytosol at 5 uM after 18 hrs using JC1 dye relative to control; assay type: functional
Method in brief: (§2)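 Mitochondrial membrane potential measured with JC-1. Cells exposed to 5 µM compound for 6 or 18 h, pelleted at 400 g, stained with 0.2× JC-1 at 37 °C for 15 min (HL-60) or 35 min (518A2), washed and resuspended in PBS. Red fluorescence (ex 585/em 590 nm) and green (ex 510/em 527 nm) read; red/green ratio relative to untreated controls (100%). Mean ± SD, four independent experiments.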

[5] = test system: HL-60; assay: Induction of apoptosis in human HL60 cells assessed as appearance of intact mitochondria in cytosol at 5 uM after 18 hrs using JC1 dye relative to control; assay type: functional; method in brief: as §2
[6] = test system: HL-60; assay: Cytotoxicity against human HL60 cells after 72 hrs by MTT assay; assay type: functional, cell-based; details: HL-60, 72 h; method in brief: as §1
[7] = test system: 518A2; assay: Induction of apoptosis in human 518A2 cells assessed as increase of caspase 9 activity at 5 uM after 8 to 12 hrs by luminometric assay; assay type: functional, cell-based
Method in brief: (§3)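 HL-60 and 518A2 cells treated with 5 µM compound and sampled at intervals from 1 to 24 h. Lysed in 50 mM Tris-HCl pH 7.4, 150 mM NaCl, 1% Triton X-100 with protease inhibitors for 15 min at 4 °C, spun at 800 g. Protein measured by Bradford. Caspase-3/7, -8 and -9 activities read with luminogenic peptide substrates; reported as relative luminescence.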

[8] = test system: HL-60; assay: Induction of apoptosis in human HL60 cells assessed as increase of caspase 3 activity at 5 uM after 12 hrs by luminometric assay; assay type: functional, cell-based; method in brief: as §3
[9] = test system: HL-60; assay: Cytotoxicity against human HL60 cells assessed as increase in ROS production at 5 uM after 24 hrs by NBT reduction assay relative to control; assay type: functional
Method in brief: (§4)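 NBT assay. HL-60 cells (0.5×10⁶/mL) or trypsinised 518A2 cells (5×10⁴/mL) pre-incubated 24 h at 37 °C, then given compound at a final 5 µM for 24 or 72 h. Medium removed; cells incubated with 0.1% NBT for 1 h (HL-60) or 4 h (518A2). Diformazan dissolved in 2 M KOH/DMSO; A630 read against 405 nm. Given as % of untreated controls; double quadruplicates.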

[10] = test system: HL-60; assay: Induction of apoptosis in human HL60 cells assessed as increase of Bcl-2 mRNA expression at 5 uM up to 24 hrs by […] analysis; assay type: functional, cell-based
[11] = test system: HL-60; assay: Cytotoxicity against human HL60 cells after 48 hrs by MTT assay; assay type: functional, cell-based; details: HL-60, 48 h; method in brief: as §1
[12] = test system: 518A2; assay: Induction of apoptosis in human 518A2 cells assessed as increase of caspase 8 activity at 5 uM measured up to 12 hrs by luminometric assay; assay type: functional, cell-based; method in brief: as §3
[13] = Cytotoxicity against human 518A2 cells assessed as increase in ROS production at 5 uM after 24 hrs by NBT reduction assay relative to control; assay type: functional; method in brief: as §4
[14] = Cytotoxicity against human vinblastine-resistant KBV1 cells after 72 hrs by MTT assay in presence of 24 mM ABC transporter inhibitor verapamil hydrochloride; assay type: functional, cell-based; details: KB-V1, 72 h, in the assay text read “24 uM” for “24 mM”
Method in brief: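 MTT viability assay on P-gp-overexpressing KB-V1/Vbl cells with 24 µM verapamil hydrochloride added before the compound; 72 h exposure. Formazan read at 570/630 nm relative to untreated controls. IC50 from concentration-response curves, mean ± SD of four independent experiments.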

[15] = test system: HL-60; assay: Induction of apoptosis in human HL60 cells assessed as DNA ladder formation at 5 uM after 24 hrs by agarose gel electrophoresis; assay type: functional, cell-based
Method in brief: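 HL-60 cells incubated with 5 µM compound for 24 h, then examined for DNA ladder patterns.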

[16] = Cytotoxicity against human 518A2 cells after 72 hrs by MTT assay; assay type: functional, cell-based; details: 518A2, 72 h; method in brief: as §1
[17] = test system: 518A2; assay: Induction of apoptosis in human 518A2 cells assessed as increase of ratio of Bax to Bcl-2 mRNA expression at 5 uM after 6 to 18 hrs by RT-PCR analysis; assay type: functional, cell-based
Method in brief: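 518A2 cells exposed to 5 µM compound for 6 h or 18 h. bax and bcl-2 mRNA quantified by real-time PCR, normalised to GAPDH, and expressed as the bax/bcl-2 ratio.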

[18] = test system: HL-60; assay: Induction of apoptosis in human HL60 cells assessed as increase of caspase 8 activity at 5 uM after 4 to 24 hrs by luminometric assay; assay type: functional, cell-based; method in brief: as §3
[19] = test system: 518A2; assay: Induction of apoptosis in human 518A2 cells assessed as increase of Bcl-2 mRNA expression at 5 uM up to 24 hrs by […] analysis; assay type: functional, cell-based
[20] = test system: HL-60; assay: Induction of apoptosis in human HL60 cells assessed as increase of Bax mRNA expression at 5 uM up to 24 hrs by […] analysis; assay type: functional, cell-based
[21] = test system: HL-60; assay: Cytotoxicity against human HL60 cells after 24 hrs by MTT assay; assay type: functional, cell-based; details: HL-60, 24 h; method in brief: as §1
[22] = test system: HL-60; assay: Induction of apoptosis in human HL60 cells assessed as increase of caspase 3 activity at 5 uM after 4 hrs by luminometric assay; assay type: functional, cell-based; method in brief: as §3
[23] = test system: 518A2; assay: Induction of apoptosis in human 518A2 cells assessed as appearance of intact mitochondria in cytosol at 5 uM after 6 hrs using JC1 dye relative to control; assay type: functional; method in brief: as §2
[24] = Cytotoxicity against human 518A2 cells after 24 hrs by MTT assay; assay type: functional, cell-based; details: 518A2, 24 h; method in brief: as §1
[25] = test system: 518A2; assay: Induction of apoptosis in human 518A2 cells assessed as increase of caspase 3 activity at 5 uM measured up to 12 hrs by luminometric assay; assay type: functional, cell-based; method in brief: as §3
[26] = Cytotoxicity against human 518A2 cells assessed as increase in ROS production at 5 uM after 72 hrs by NBT reduction assay relative to control; assay type: functional; method in brief: as §4
[27] = Cytotoxicity against human vinblastine-resistant KBV1 cells after 24 hrs by MTT assay; assay type: functional, cell-based; details: KB-V1, 24 h; method in brief: as §1
[28] = Cytotoxicity against human 518A2 cells after 48 hrs by MTT assay; assay type: functional, cell-based; details: 518A2, 48 h; method in brief: as §1
[29] = test system: HL-60; assay: Cytotoxicity against human HL60 cells assessed as increase in ROS production at 5 uM after 72 hrs by NBT reduction assay relative to control; assay type: functional; method in brief: as §4
[30] = test system: HL-60; assay: Induction of apoptosis in human HL60 cells assessed as appearance of intact mitochondria in cytosol at 5 uM after 6 hrs using JC1 dye relative to control; assay type: functional; method in brief: as §2

COc1cccc2c1C(=O)c1c(O)c3c(c(O)c1C2=O)C[C@@](O)(C(=O)CO)C[C@@H]3O[C@H]1C[C@H](N)[C@H](O)[C@H](C)O1.Cl [DOXORUBICIN HYDROCHLORIDE]
IC50 [1]: 35600 nM | Activity [2]: Active | IC50 [3]: 18300 nM | Activity [4]: 74% | Activity [5]: 28% | IC50 [6]: 80 nM | Activity [7]: Active | Activity [8]: Active | Activity [9]: 2.8% | Activity [10]: Active | IC50 [11]: 100 nM | Activity [12]: inactive | Activity [13]: 2.5% | IC50 [14]: 1020 nM | Activity [15]: Active | IC50 [16]: 120 nM | Activity [17]: Active | Activity [18]: Active | Activity [19]: inactive | Activity [20]: inactive | IC50 [21]: 220 nM | Activity [22]: Active | Activity [23]: 98% | IC50 [24]: 340 nM | Activity [25]: inactive | Activity [26]: 15.4% | IC50 [27]: 59900 nM | IC50 [28]: 170 nM | Activity [29]: 5.6% | Activity [30]: 83%
